From ChEMBL document CHEMBL1152866, “Modulation of gene expression via disruption of NF-kappaB signaling by a bacterial small molecule” (Science, 2008) come the findings set out here.

Experiment [1] is filed under the species Mus musculus. Put plainly: Suppression of LPS-induced TNF expression in C57BL/6 transgenic mouse bearing IkappaBalpha-reporter after 2 hrs by luciferase reporter gene assay. In kind it is functional, organism-based. In short, it runs like this:
(§1)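 Animals received an injection of vehicle, LPS, C12, or LPS plus C12. Whole-animal bioluminescence was recorded 2 hours after injection as the read-out of reporter activity.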
On the technique in general: Reporter assays use an easily measured gene product as a stand-in for the process of interest.

Experiment [2] has as its target MAP kinase p38 (Homo sapiens) (UniProt O15264+Q15759+Q16539+P53778). The experiment in a line: Inhibition of TNF-induced p38 phosphorylation in human bronchial epithelial cells up to 120 mins by Western blot analysis. In kind it is cell-based. The note with it: Epithelial cell. In general terms: A western blot detects proteins with antibodies after separation by electrophoresis.

Experiment [3] relates to MEF. Put plainly: Inhibition of LPS-induced c-jun mRNA expression in MEF after 90 mins by Northern blot analysis. In kind it is functional, cell-based. As to conditions: Mus musculus.
In experiment [4] the test system is Epithelial cell. Put plainly: Inhibition of TNF-induced RelA expression in human bronchial epithelial cells up to 120 mins by Western blot analysis. In kind it is functional, cell-based.
The species named for experiment [5] is Mus musculus. The experiment in a line: Induction of IKK activity in mouse BMDM assessed as GST-IkappaBalpha phosphorylation by immunoprecipitation kinase assay.
Experiment [6] addresses T1, Inhibitor of nuclear factor kappa-B kinase subunit alpha (Homo sapiens) (UniProt O15111).
T1 sequence (whole entry): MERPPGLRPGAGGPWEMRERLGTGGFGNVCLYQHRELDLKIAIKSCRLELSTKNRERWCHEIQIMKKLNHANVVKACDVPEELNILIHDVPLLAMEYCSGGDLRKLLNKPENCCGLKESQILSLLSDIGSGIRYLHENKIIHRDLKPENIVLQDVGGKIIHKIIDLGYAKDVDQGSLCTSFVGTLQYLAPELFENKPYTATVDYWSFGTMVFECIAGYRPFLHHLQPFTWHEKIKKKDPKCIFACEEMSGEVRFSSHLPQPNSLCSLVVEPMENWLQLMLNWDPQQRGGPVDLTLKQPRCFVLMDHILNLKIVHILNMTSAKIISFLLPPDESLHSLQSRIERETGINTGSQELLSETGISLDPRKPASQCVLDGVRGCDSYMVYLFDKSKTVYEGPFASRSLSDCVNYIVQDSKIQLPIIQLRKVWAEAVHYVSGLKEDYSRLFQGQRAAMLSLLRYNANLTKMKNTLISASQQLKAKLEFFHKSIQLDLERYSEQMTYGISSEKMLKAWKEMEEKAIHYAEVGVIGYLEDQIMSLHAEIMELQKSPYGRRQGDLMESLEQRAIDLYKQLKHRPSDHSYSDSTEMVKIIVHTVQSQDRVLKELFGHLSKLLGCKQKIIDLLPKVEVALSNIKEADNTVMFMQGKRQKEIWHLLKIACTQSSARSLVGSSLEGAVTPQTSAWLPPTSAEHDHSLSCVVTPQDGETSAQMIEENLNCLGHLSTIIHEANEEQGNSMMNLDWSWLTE
Put plainly: Inhibition of IkappaBalpha in human bronchial epithelial cells assessed after 2 hrs by Western blot analysis. In kind it is cell-based. The note with it: Epithelial cell. The method in brief:
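WI38 lung fibroblasts and bronchial epithelial cells were stimulated for 2 hours. The same Western blot was probed for PARP cleavage, total IκBα and phosphorylated IκBα.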

In experiment [7] the target is Transcription factor p65 (Mus musculus) (UniProt Q04207). Put plainly: Inhibition of TNF-induced RelA phosphorylation in mouse MEF up to 120 mins by Western blot analysis.
Sequence of Transcription factor p65 (Mus musculus) (Q04207 whole entry): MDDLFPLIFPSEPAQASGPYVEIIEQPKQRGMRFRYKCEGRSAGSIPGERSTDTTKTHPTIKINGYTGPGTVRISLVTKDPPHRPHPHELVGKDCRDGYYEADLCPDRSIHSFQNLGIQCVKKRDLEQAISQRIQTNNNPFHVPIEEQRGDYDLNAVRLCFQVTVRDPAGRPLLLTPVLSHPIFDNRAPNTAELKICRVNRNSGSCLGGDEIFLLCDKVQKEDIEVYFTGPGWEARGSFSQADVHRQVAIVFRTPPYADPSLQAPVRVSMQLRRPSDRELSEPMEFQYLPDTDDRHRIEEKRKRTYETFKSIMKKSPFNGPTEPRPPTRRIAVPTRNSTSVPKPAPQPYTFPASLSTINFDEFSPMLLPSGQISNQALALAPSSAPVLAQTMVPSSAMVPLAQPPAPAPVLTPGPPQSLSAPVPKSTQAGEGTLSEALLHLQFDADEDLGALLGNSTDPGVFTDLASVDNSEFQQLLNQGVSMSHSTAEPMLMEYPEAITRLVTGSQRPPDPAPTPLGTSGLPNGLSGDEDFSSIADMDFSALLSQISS
Experiment [8] deals with Epithelial cell. Put plainly: Inhibition of TNF-induced IkappaBbeta expression in human bronchial epithelial cells up to 120 mins by Western blot analysis. In kind it is functional, cell-based.
The target of experiment [9] is Transcription factor p65 (Homo sapiens) (UniProt Q04206). Put plainly: Inhibition of TNF-induced RelA phosphorylation in human bronchial epithelial cells up to 120 mins by Western blot analysis. In kind it is cell-based. As to conditions: Epithelial cell.
Sequence of Transcription factor p65 (Homo sapiens) (Q04206 whole entry): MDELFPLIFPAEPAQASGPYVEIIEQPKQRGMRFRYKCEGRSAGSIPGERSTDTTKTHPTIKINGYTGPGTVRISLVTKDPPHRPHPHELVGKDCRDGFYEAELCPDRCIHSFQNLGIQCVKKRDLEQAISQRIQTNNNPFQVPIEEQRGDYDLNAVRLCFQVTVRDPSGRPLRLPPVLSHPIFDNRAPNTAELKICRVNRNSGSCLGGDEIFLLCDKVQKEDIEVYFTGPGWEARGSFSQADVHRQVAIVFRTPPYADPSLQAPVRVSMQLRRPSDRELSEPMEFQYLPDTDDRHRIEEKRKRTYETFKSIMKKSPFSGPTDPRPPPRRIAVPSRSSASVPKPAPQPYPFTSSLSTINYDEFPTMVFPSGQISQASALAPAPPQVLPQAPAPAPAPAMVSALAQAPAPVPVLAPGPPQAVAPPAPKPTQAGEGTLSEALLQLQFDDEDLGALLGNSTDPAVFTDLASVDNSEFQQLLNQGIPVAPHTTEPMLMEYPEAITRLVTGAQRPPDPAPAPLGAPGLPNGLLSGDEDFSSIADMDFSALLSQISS
The subject of experiment [10] is Blood. The experiment in a line: Inhibition of LPS-induced TNF production in human whole blood after 3 hrs. In kind it is functional, tissue-based.
For experiment [11], the species on record is Mus musculus. Put plainly: Inhibition of IKK activity in LPS-induced mouse BMDM assessed as reduction in phosphorylation of RelA treated 2 hrs after LPS challenge measured up to 120 mins by immunoblot analysis.
Experiment [12] addresses MAP kinase p38 (Mus musculus) (UniProt P47811+O08911+Q9WUI1+Q9Z1B7). The experiment in a line: Inhibition of LPS-induced p38 phosphorylation in mouse BMDM measured up to 120 mins by Western blot analysis.
For experiment [13], the species on record is Mus musculus. The experiment in a line: Suppression of LPS-induced TNF expression in C57BL/6 transgenic mouse bearing TNF-reporter after 2 hrs by luciferase reporter gene assay. In kind it is functional, organism-based. In short, it runs like this:
as §1

Experiment [14] deals with MEF. The experiment in a line: Effect on TNF-induced RANTES mRNA expression in MEF by Northern blot analysis. In kind it is functional, cell-based. As to conditions: Mus musculus.
Experiment [15] concerns MEF. The experiment in a line: Inhibition of LPS-induced MCP-1 mRNA expression in MEF after 90 mins by Northern blot analysis. As to conditions: Mus musculus. In kind it is functional, cell-based.
The species entered for experiment [16] is Mus musculus. Put plainly: Inhibition of IKK activity in LPS-induced mouse BMDM assessed as reduction in phosphorylation of IkappaBalpha treated 2 hrs after LPS challenge measured up to 120 mins by immunoblot analysis.
The subject of experiment [17] is Macrophage. The experiment in a line: Inhibition of LPS-induced TNF mRNA expression in mouse C57BL/6 mouse alveolar macrophages up to 50 uM by Northern blot analysis. In kind it is functional, cell-based.
Experiment [18] deals with THP-1. Put plainly: Inhibition of LPS-induced IkappaBalpha expression in human THP1 cells measured up to 120 mins by Western blot analysis. In kind it is functional, cell-based.
The species entered for experiment [19] is Mus musculus. Put plainly: Effect on IKK activity in LPS-induced mouse BMDM assessed as induction of phosphorylation of p38 treated 2 hrs after LPS challenge measured up to 120 mins by immunoblot analysis.
Experiment [20] relates to Macrophage. Put plainly: Inhibition of LPS-induced IkappaBalpha mRNA expression in mouse C57BL/6 mouse alveolar macrophages up to 50 uM by Northern blot analysis. In kind it is functional, cell-based.
Experiment [21] deals with BMDM. Put plainly: Inhibition of LPS-induced IRF-1 mRNA expression in mouse BMDM up to 3 hrs by Northern blot analysis. In kind it is functional, cell-based.
In experiment [22] the test system is BMDM. The experiment in a line: Inhibition of LPS-induced IL-12beta mRNA expression in mouse BMDM up to 3 hrs by Northern blot analysis. In kind it is functional, cell-based.

Active and inactive are the calls of the source. No cut-off for these calls is given here.

With `CCCCCCCCCC(=O)CC(=O)N[C@H]1CCOC1=O`, the outcome in experiment [1], in experiment [2], in [4], in experiment [6], in experiment [7] and in [8] was Active. Moreover, the result in [9], in experiment [10], in experiment [11], in experiment [13], in [14] and in experiment [16] was Active. Besides, the outcome in [17], in experiment [18], in experiment [19] and in [20] was Active. Also, the Activity result in [3], in [15], in experiment [21] and in [22] was “Dose-dependent effect” in each case. For the same molecule, the outcome in experiment [5] and in [12] was inactive.
